# According to ChEMBL document CHEMBL3826969, “Synthesis and anticancer potential of novel xanthone derivatives with 3,6-substituted chains” (Bioorg Med Chem, 2016):
# The source made the active and inactive calls. The rule behind the calls is not given here.
# Assays:
# A549 [1] = test: Cell cycle arrest in human A549 cells assessed as accumulation at G2/M phase at 25 uM after 48 hrs by propidium iodide staining based flow cytometry (reference value: 23.4 %); type: functional
# Procedure, shortened: (§1)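 A549 cells exposed 48 h to derivative (25 µM), collected, fixed overnight in 70% ethanol, then stained 30 min at room temperature with 50 µg/mL propidium iodide, 200 µg/mL RNase A and 0.3% Triton X-100. Flow cytometry gave sub-G1, G0/G1, S and G2/M fractions; profile from 3 independent experiments.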
# A549 [2] = test: Cell cycle arrest in human A549 cells assessed as accumulation at S phase at 25 uM after 48 hrs by propidium iodide staining based flow cytometry (reference value: 9.3 %); type: functional; procedure, shortened: as §1
# ASPC1 = test: Cytotoxicity against human AsPC1 cells assessed as cell growth inhibition after 48 hrs by MTT assay; type: functional, cell-based; conditions: ASPC1, 48 h
# Procedure, shortened: (§2)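 Cells seeded in 96-well plates (MDA-MB-231, A549, AsPC-1 5×10^3; PC-3 8×10^3; HCT116 1×10^4 per well), attached 24 h in RPMI-1640 with 10% fetal calf serum at 37°C, 5% CO2. Serially diluted compound (final 0–400 μM, DMSO <0.1%) added for 48 h; 5-FU positive control. MTT read at 560 nm, triplicate; viability = treated/vehicle mean OD.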
# MDA-MB-231 = test: Cytotoxicity against human MDA-MB-231 cells assessed as cell growth inhibition after 48 hrs by MTT assay; type: functional, cell-based; conditions: MDA-MB-231, 48 h; procedure, shortened: as §2
# A549 [3] = test: Cell cycle arrest in human A549 cells assessed as accumulation at G0/G1 phase at 25 uM after 48 hrs by propidium iodide staining based flow cytometry (reference value: 68.1 %); type: functional; procedure, shortened: as §1
# [4] = Cytotoxicity against human HCT116 cells assessed as cell growth inhibition after 48 hrs by MTT assay; type: functional, cell-based; conditions: HCT-116, 48 h; procedure, shortened: as §2
# A549 [5] = test: Cytotoxicity against human A549 cells assessed as cell growth inhibition after 48 hrs by MTT assay; type: functional, cell-based; conditions: A549, 48 h; procedure, shortened: as §2
# [6] = Cytotoxicity against human PC3 cells assessed as cell growth inhibition after 48 hrs by MTT assay; type: functional, cell-based; conditions: PC-3, 48 h; procedure, shortened: as §2
# A549 [7] = test: Induction of apoptosis in human A549 cells assessed as viable cells at 25 uM after 48 hrs by Annexin V-FITC/propidium iodide staining based flow cytometry (reference value: 98.2 %); type: functional; conditions: A549, 48 h, read-out: Activity
# A549 [8] = test: Induction of apoptosis in human A549 cells assessed as early apoptotic cells at 25 uM after 48 hrs by Annexin V-FITC/propidium iodide staining based flow cytometry (reference value: 0.5 %); type: functional
# A549 [9] = test: Induction of apoptosis in human A549 cells assessed as late apoptotic cells at 25 uM after 48 hrs by Annexin V-FITC/propidium iodide staining based flow cytometry (reference value: 1.2 %); type: functional
# A549 [10] = test: Induction of apoptosis in human A549 cells assessed as necrotic cells at 25 uM after 48 hrs by Annexin V-FITC/propidium iodide staining based flow cytometry (reference value: 0.1 %); type: functional
# A549 [11] = test: Induction of apoptosis in human A549 cells assessed as increase in caspase 3/7 activity at 25 uM after 48 hrs by Caspase-Glo 3/7 assay relative to control; type: functional
# Procedure, shortened: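 A549 cells (8×10^3) plated in duplicate in 96-well plates, treated 25 µM for 48 h. Caspase-Glo 3/7 luminescence read after 1 h with substrate; blank (medium plus reagent) subtracted; fold increase = treated/control reading; mean ± 1 SD.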
# A549 [12] = test: Cell cycle arrest in human A549 cells assessed as accumulation at G0/G1 phase after 48 hrs by propidium iodide staining based flow cytometry (reference value: 68.1 %); type: functional
# Procedure, shortened: (§3)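 A549 cells exposed 48 h to 25 µM xanthone derivative, fixed overnight in 70% ethanol, then stained 30 min at room temperature with 50 µg/mL propidium iodide, 200 µg/mL RNase A and 0.3% Triton X-100. Sub-G1, G0/1, S and G2/M fractions were measured by flow cytometry. Three independent experiments.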
# A549 [13] = test: Cell cycle arrest in human A549 cells assessed as accumulation at S phase after 48 hrs by propidium iodide staining based flow cytometry (reference value: 9.3 %); type: functional; procedure, shortened: as §3
# A549 [14] = test: Cell cycle arrest in human A549 cells assessed as accumulation at G2/M phase after 48 hrs by propidium iodide staining based flow cytometry (reference value: 23.4 %); type: functional; procedure, shortened: as §3
# A549 [15] = test: Induction of apoptosis in human A549 cells assessed as viable cells after 48 hrs by Annexin V-FITC/propidium iodide staining based flow cytometry (reference value: 98.2 %); type: functional
# Procedure, shortened: (§4)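 2 × 10^5 A549 cells seeded and given 25 µM compound for 48 h. Cells were trypsinized and washed in ice-cold PBS. 1 × 10^5 cells were stained with Annexin V-FITC plus propidium iodide in binding buffer for 15 min at room temperature, diluted with binding buffer, kept on ice, and run on a flow cytometer. Quadrants: viable, early apoptotic, late apoptotic, necrotic.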
# A549 [16] = test: Induction of apoptosis in human A549 cells assessed as early apoptotic cells after 48 hrs by Annexin V-FITC/propidium iodide staining based flow cytometry (reference value: 0.5 %); type: functional; procedure, shortened: as §4
# A549 [17] = test: Induction of apoptosis in human A549 cells assessed as late apoptotic cells after 48 hrs by Annexin V-FITC/propidium iodide staining based flow cytometry (reference value: 1.2 %); type: functional; procedure, shortened: as §4
# A549 [18] = test: Induction of apoptosis in human A549 cells assessed as necrotic cells after 48 hrs by Annexin V-FITC/propidium iodide staining based flow cytometry (reference value: 0.1 %); type: functional; procedure, shortened: as §4
# A549 [19] = test: Induction of apoptosis in human A549 cells assessed as increase in caspase 3/7 activity after 48 hrs by Caspase-Glo 3/7 assay relative to control; type: functional
# Procedure, shortened: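 In duplicate, 8 × 10^3 A549 cells were treated with 25 µM compound for 48 h. Caspase-3/7 luminescence was read 1 h after adding the Caspase-Glo 3/7 substrate, with blank (medium plus reagent) subtracted. Fold increase = treated reading / control reading. Mean ± 1 SD.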
SMILES,Activity (A549 [1]) [%],Activity (A549 [2]) [%],IC50 (ASPC1) [µM],IC50 (MDA-MB-231) [µM],Activity (A549 [3]) [%],IC50 [4] [µM],IC50 (A549 [5]) [µM],IC50 [6] [µM],viability at 25 µM (A549 [7]) [%],Activity (A549 [8]) [%],Activity (A549 [9]) [%],Activity (A549 [10]) [%],further results
O=C(COc1ccc2c(=O)c3ccc(OCC(=O)N4CCOCC4)cc3oc2c1)N1CCOCC1,25.1,9.6,> 400,> 400,65.7,> 400,> 400,> 400,97.9,0.5,0.7,0.9,–
Cc1c(OCC(=O)NC2CCCCC2C)ccc2c(=O)c3ccc(OCC(=O)NC4CCCCC4C)cc3oc12 (stereo not drawn),29.1,9.4,15.4,11,61.8,18.3,22.3,23.3,93.6,3.1,2.4,1,Activity (A549 [11]): inactive
Cc1c(OCC(=O)N2CC(C)CC(C)C2)ccc2c(=O)c3ccc(OCC(=O)N4CC(C)CC(C)C4)cc3oc12 (stereo not drawn),15.5,6,4.76,8.06,78.9,6.09,4.59,6.18,49,37.5,12.4,1.1,fold change (FC) (A549 [11]): 2.04
Cc1c(OCC(=O)N2C(C)CCCC2C)ccc2c(=O)c3ccc(OCC(=O)N4C(C)CCCC4C)cc3oc12 (stereo not drawn),17.6,6.9,7.1,7.31,75.7,7.63,10.6,4.27,80.7,7.3,9.8,2.1,fold change (FC) (A549 [11]): 3.45
CCOC(=O)N1CCN(C(=O)COc2ccc3c(=O)c4ccc(OCC(=O)N5CCN(C(=O)OCC)CC5)c(C)c4oc3c2)CC1,23.2,11.9,34.1,64.5,65.5,8.16,84.9,53.3,97.1,1.6,1.1,0.3,Activity (A549 [11]): inactive
O=c1[nH]cc(F)c(=O)[nH]1 [FLUOROURACIL],–,–,98,35.9,–,15.4,39.9,72.1,–,–,–,–,Activity (A549 [12]): 74.3%; Activity (A549 [13]): 15.3%; Activity (A549 [14]): 11.7%; Activity (A549 [15]): 93.2%; Activity (A549 [16]): 5.2%; Activity (A549 [17]): 1%; Activity (A549 [18]): 0.6%; fold change (FC) (A549 [19]): 4.2
CN1CCN(C(=O)COc2ccc3c(=O)c4ccc(OCC(=O)N5CCN(C)CC5)cc4oc3c2)CC1,24.2,10.1,> 400,> 400,66.4,> 400,> 400,> 400,94.1,0.7,2.5,2.7,–
Cc1c(OCC(=O)N2CC(C)OC(C)C2)ccc2c(=O)c3ccc(OCC(=O)N4CC(C)OC(C)C4)cc3oc12 (stereo not drawn),24,9.7,116,385,66.9,141,295,214,98.3,0.7,0.8,0.2,–
CC1CCCC(C)N1C(=O)COc1ccc2c(=O)c3ccc(OCC(=O)N4C(C)CCCC4C)cc3oc2c1 (stereo not drawn),33.5,9.8,13.8,24.3,57.4,15.7,17.2,6.68,87.7,1.5,9.1,1.1,fold change (FC) (A549 [11]): 2.31
Cc1c(OCC(=O)NCC2CCCO2)ccc2c(=O)c3ccc(OCC(=O)NCC4CCCO4)cc3oc12 (stereo not drawn),13,13.2,78.7,98.4,74.6,33.8,27.5,34.5,95.4,1.2,2.5,0.9,Activity (A549 [11]): inactive
Cc1c(OCC(=O)N2CCOCC2)ccc2c(=O)c3ccc(OCC(=O)N4CCOCC4)cc3oc12,28,11.8,> 400,> 400,61,> 400,> 400,> 400,98.7,0.9,0.4,0.1,–
Cc1c(OCC(=O)N2CCN(C)CC2)ccc2c(=O)c3ccc(OCC(=O)N4CCN(C)CC4)cc3oc12,20.7,9,97.8,257,71.2,119,181,89.2,95.6,0.7,3.1,0.6,–
O=C(COc1ccc2c(=O)c3ccc(OCC(=O)NCC4CCCO4)cc3oc2c1)NCC1CCCO1 (stereo not drawn),26.3,9.5,> 400,> 400,64.6,> 400,> 400,249,96.5,0.5,1.2,1.8,–
